In ChEMBL document CHEMBL1156597, “Structure-activity relationship of kahalalide F synthetic analogues” (J Med Chem, 2008):

Key:
DU-145 = assay: Cytotoxicity against human DU145 cells after 48 hrs by SRB assay; assay type: functional, cell-based; conditions: Homo sapiens, DU-145, 48 h; for CC50: read-out: LC50 (the source's name)
How it was run: (§1)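 Cells grown in RPMI 1640 with 10% FBS and penicillin/streptomycin at 37 °C and 5% CO₂, trypsinized, then seeded at 5 × 10³/well. After 18 h drug-free attachment, samples in DMSO/EtOH/PBS (0.5:0.5:99) were added for 48 h continuous exposure. Cells were fixed with cold TCA (1 h, 4 °C) and stained with SRB (10 min). Tris-solubilized stain read at 490 nm. Triplicate wells, mean ± SD; GI₅₀ derived.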

[1] = Cytotoxicity against human IGROV cells after 48 hrs by SRB assay; assay type: functional; conditions: for CC50: read-out: LC50 (the source's name); how it was run: as §1
[2] = Cytotoxicity against human IGROV-ET cells after 48 hrs by SRB assay; assay type: functional; conditions: for CC50: read-out: LC50 (the source's name); how it was run: as §1
SK-BR-3 = assay: Cytotoxicity against human SKBR3 cells after 48 hrs by SRB assay; assay type: functional; conditions: SK-BR-3, 48 h; for CC50: read-out: LC50 (the source's name); how it was run: as §1
SK-MEL-28 = assay: Cytotoxicity against human SK-MEL-28 cells after 48 hrs by SRB assay; assay type: functional, cell-based; conditions: Homo sapiens, SK-MEL-28, 48 h; for CC50: read-out: LC50 (the source's name); how it was run: as §1
A549 = assay: Cytotoxicity against human A549 cells after 48 hrs by SRB assay; assay type: functional, cell-based; conditions: Homo sapiens, A549, 48 h; how it was run: as §1
K562 = assay: Cytotoxicity against human K562 cells after 48 hrs by SRB assay; assay type: functional; conditions: K562, 48 h; for CC50: read-out: LC50 (the source's name); how it was run: as §1
PANC-1 = assay: Cytotoxicity against human PANC1 cells after 48 hrs by SRB assay; assay type: functional; conditions: PANC-1, 48 h; for CC50: read-out: LC50 (the source's name); how it was run: as §1
HT-29 = assay: Cytotoxicity against human HT29 cells after 48 hrs by SRB assay; assay type: functional, cell-based; conditions: Homo sapiens, HT-29, 48 h; for CC50: read-out: LC50 (the source's name); how it was run: as §1
LoVo [3] = assay: Cytotoxicity against human LoVo cells after 48 hrs by SRB assay; assay type: functional; conditions: for CC50: read-out: LC50 (the source's name)
LoVo [4] = assay: Cytotoxicity against human doxorubicin resistant LoVo cells after 48 hrs by SRB assay; assay type: functional; conditions: for CC50: read-out: LC50 (the source's name); how it was run: as §1
HeLa = assay: Cytotoxicity against human HeLa cells after 48 hrs by SRB assay; assay type: functional; conditions: for CC50: read-out: LC50 (the source's name); how it was run: as §1
[5] = Cytotoxicity against human HeLa-APL cells after 48 hrs by SRB assay; assay type: functional; how it was run: as §1

SMILES	GI50 (DU-145; read-out: GI50)	CC50 (DU-145)	GI50 [1]	GI50 ([1]; read-out: GI50)	CC50 [1]	CC50 [2]	GI50 (SK-BR-3; read-out: GI50)	CC50 (SK-BR-3)	GI50 (SK-MEL-28)	GI50 (SK-MEL-28; read-out: GI50)	CC50 (SK-MEL-28)	LC50 (A549)	CC50 (K562)	CC50 (PANC-1)	CC50 (HT-29)	GI50 (LoVo [3])	TGI (LoVo [3])	CC50 (LoVo [3])	GI50 (LoVo [4])	TGI (LoVo [4])	other results
C/C=C1\NC(=O)[C@H](Cc2ccccc2)NC(=O)[C@@H](C(C)C)NC(=O)[C@@H]([C@H](C)CC)NC(=O)[C@H](NC(=O)[C@H](NC(=O)[C@H](CCCNC(=O)CCOCCOCCNC(=O)OCC2c3ccccc3-c3ccccc32)NC(=O)[C@H]2CCCN2C(=O)[C@H](NC(=O)[C@@H](NC(=O)[C@@H](NC(=O)[C@H](NC(=O)CCCC(C)C)C(C)C)[C@@H](C)O)C(C)C)C(C)C)[C@H](C)CC)[C@H](C)OC(=O)[C@H](C(C)C)NC1=O	16.4 nM	557 nM	79.9 nM	36.1 nM	404 nM	216 nM	39.6 nM	392 nM	840 nM	68.4 nM	10.3 nM	32 nM	15.4 nM	141 nM	263 nM	44.3 nM	61.7 nM	43.2 nM	199 nM	179 nM	TGI (DU-145): 15.7 nM; GI50 (SK-BR-3): 53.4 nM; GI50 (HT-29): 85.3 nM; TGI (HT-29): 117 nM; CC50 (LoVo [4]): 238 nM; GI50 (HeLa): 56.4 nM; TGI (HeLa): 119 nM; CC50 (HeLa): 767 nM; GI50 [5]: 53.8 nM; LC50 (concentration giving 50% net cell kill) [5]: 528 nM; TGI [5]: 89.7 nM
C/C=C1\NC(=O)[C@H](Cc2ccc(Cl)c(Cl)c2)NC(=O)[C@@H](C(C)C)NC(=O)[C@@H]([C@H](C)CC)NC(=O)[C@H](NC(=O)[C@H](NC(=O)[C@H](CCCN)NC(=O)[C@H]2CCCN2C(=O)[C@H](NC(=O)[C@@H](NC(=O)[C@@H](NC(=O)[C@H](NC(=O)CC[C@@H](C)CC)C(C)C)[C@@H](C)O)C(C)C)C(C)C)[C@H](C)CC)[C@H](C)OC(=O)[C@H](C(C)C)NC1=O	266 nM	734 nM	329 nM	383 nM	567 nM	539 nM	283 nM	1030 nM	852 nM	587 nM	1210 nM	6270 nM	1850 nM	1810 nM	201 nM	426 nM	451 nM	319 nM	299 nM	248 nM	GI50 (DU-145): 370 nM; GI50 [2]: 379 nM; GI50 ([2]; read-out: GI50): 246 nM; TGI (SK-BR-3): 368 nM; GI50 (A549): 206 nM; GI50 (A549; read-out: GI50): 110 nM; GI50 (PANC-1): 2090 nM; TGI (PANC-1): 1950 nM; CC50 (LoVo [4]): 134 nM; GI50 (HeLa): 493 nM; TGI (HeLa): 813 nM; CC50 (HeLa): 1100 nM; GI50 [5]: 1020 nM; LC50 (concentration giving 50% net cell kill) [5]: 1140 nM; TGI [5]: 1080 nM
C/C=C1\NC(=O)[C@H](Cc2ccc(F)c(F)c2)NC(=O)[C@@H](C(C)C)NC(=O)[C@@H]([C@H](C)CC)NC(=O)[C@H](NC(=O)[C@H](NC(=O)[C@H](CCCN)NC(=O)[C@H]2CCCN2C(=O)[C@H](NC(=O)[C@@H](NC(=O)[C@@H](NC(=O)[C@H](NC(=O)CCCC(C)C)C(C)C)[C@@H](C)O)C(C)C)C(C)C)[C@H](C)CC)[C@H](C)OC(=O)[C@H](C(C)C)NC1=O	43 nM	243 nM	86.8 nM	37.9 nM	156 nM	515 nM	30 nM	134 nM	203 nM	128 nM	323 nM	968 nM	1610 nM	1650 nM	90.4 nM	12.8 nM	21.2 nM	25.9 nM	18.4 nM	20.5 nM	GI50 (DU-145): 131 nM; TGI [2]: 76.7 nM; GI50 ([2]; read-out: GI50): 47 nM; GI50 (SK-BR-3): 31.9 nM; GI50 (A549): 293 nM; GI50 (A549; read-out: GI50): 137 nM; GI50 (K562): 732 nM; TGI (K562): 1090 nM; GI50 (PANC-1): 575 nM; TGI (PANC-1): 979 nM; GI50 (HT-29): 30.4 nM; TGI (HT-29): 28.7 nM; CC50 (LoVo [4]): 52.8 nM; GI50 (HeLa): 98.1 nM; TGI (HeLa): 177 nM; CC50 (HeLa): 466 nM; GI50 [5]: 155 nM; LC50 (concentration giving 50% net cell kill) [5]: 271 nM; TGI [5]: 166 nM
